# Screening data deposited in PubChem BioAssay by The Scripps Research Institute Molecular Screening Center.
# An excerpt weighted towards active compounds, which were near 2.3% of everything screened.
# OXTR ag: agonists of human oxytocin receptor | CHO-OTR cells, Fluo-8 calcium fluorescence; normalized: DMSO 0%, oxytocin 100% | activation, % at 3 µM | actives 0.32% (n = 320,000);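 active = activation above the mean of all tested compounds plus 3 SD, cutoff set per screening run, cut at about 20% in these data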;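 also: peak over basal fluorescence ratio from a 100 s FLIPR kinetic read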
# Target sequence (P30559 whole entry, looked up): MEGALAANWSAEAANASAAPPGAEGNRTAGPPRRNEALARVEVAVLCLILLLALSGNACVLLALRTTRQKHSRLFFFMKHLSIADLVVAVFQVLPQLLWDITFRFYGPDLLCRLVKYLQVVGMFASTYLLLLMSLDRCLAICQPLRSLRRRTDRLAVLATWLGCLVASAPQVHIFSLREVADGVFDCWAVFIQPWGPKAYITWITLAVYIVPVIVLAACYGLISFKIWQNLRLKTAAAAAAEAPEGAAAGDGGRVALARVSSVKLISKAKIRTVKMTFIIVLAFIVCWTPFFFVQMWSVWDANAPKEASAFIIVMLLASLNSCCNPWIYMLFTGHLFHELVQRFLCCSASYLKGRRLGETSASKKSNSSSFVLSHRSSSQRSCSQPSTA
# TAAR1 antagonist: human TAAR1 antagonism. CHO RD-HGA16 TAAR1, Fluo-8 calcium fluorescence, antagonist. inhibition, % at 3 µM. actives 1.5% (n = 360,000);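 active = inhibition above a per-plate cutoff, the mean inhibition of test compounds on that plate plus 3 SD, cut at about 49% in these data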;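 also: 0% = DMSO plus EC80 beta-PEA response and 100% = DMSO alone without agonist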
#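 Material: RD-HGA16 CHO cells with stable hTAAR1 and Gα16; Dosing: single nominal final test compound concentration of 3 µM; Schedule: seeding 17-24 h prior, 75-min 37 °C, 30-min RT dye loading; Detection: kinetic Fluo-8 calcium fluorescence measurement; Measure: % inhibition from peak post-agonist over basal fluorescence ratio; Benchmarks: vehicle and agonist controls.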
# V1aR counter: activates human V1a receptor in oxytocin agonist counter-screen; P37288; CHO-V1R cells, Fluo-8 calcium fluorescence, agonist mode; 0% DMSO, 100% 3 nM vasopressin; activation, % at 3 µM; actives 0.25% (n = 320,000);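 active = activation above the mean activation of all tested compounds plus 3 SD, per screening run, cut at about 20% in these data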;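 also: signal is peak over basal fluorescence ratio across a 100 second FLIPR read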
# OXTR potentiator: potentiators of human oxytocin receptor | P30559 | CHO-OTR cells, Fluo-8 calcium fluorescence, potentiator mode; 0% = oxytocin EC15, 100% = EC100 | activation, % at 3 µM | actives 0.061% (n = 320,000) | AID 2445;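 active = activation above that plate's cutoff, the mean activation of tested compounds plus 3 SD, cut at about 6.6% in these data, passing the limit was not always enough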;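 also: 100% uses oxytocin at 75 nM as the full agonist control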
#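 System: human OTR in CHO cells; Also added: sub-maximal oxytocin, roughly EC15; Timing: compound 6 min at room temperature before oxytocin, 100 s read; Technique: Fluo-8 intracellular calcium fluorescence, ex 470-495, em 515-575 nm; Controls: oxytocin EC15 low and EC100 high; Replication: singlicate.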
# TAAR1 agonist: agonists of human TAAR1; Q96RJ0; CHO RD-HGA16 TAAR1, Fluo-8 calcium fluorescence; vehicle wells 0%, saturating PEA agonist 100%; activation, % at 3 µM; actives 0.99% (n = 360,000);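 active = activation above the mean activation of all test compounds in the run plus 3 SD, cut at about 38% in these data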
#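 Assay system: CHO-derived RD-HGA16 cells with stable Gα16 and human TAAR1; timing: 17-24 h seeding, 75 min 37 °C dye, 30 min RT; read-out: % activation from peak over basal fluorescence ratio, DMSO-to-PEA scaled; measured by: kinetic Fluo-8 calcium fluorescence; benchmarks: low control DMSO, high control PEA (EC100); doses: 3 µM single concentration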
# * marks the source's active call; other numbers are inactive results; / = no result shown.
SMILES,OXTR ag,TAAR1 antagonist,V1aR counter,OXTR potentiator,TAAR1 agonist
COc1ccc(N(C)S(=O)(=O)c2cccc(C(=O)Nc3nc(C)cs3)c2)cc1,2.4,36.9,4.6,-7.7,14.2
COc1cc(NC(=O)c2ccnc(N)c2)cc(C(=O)Nc2cccc(C(F)(F)F)c2)c1,0.0,30.3,-0.1,-5.4,11.4
O=C1NC[C@H](c2ccccc2)OC(=O)[C@@H](Cc2ccc(F)cc2)C/C=C\C[C@H]1CC(=O)N(CCO)Cc1ccccc1,1.5,81.0*,1.8,-10.8,48.6*
Cc1[nH]n(-c2ccccc2)c(=O)c1N=Nc1ccccc1O,/,36.4,/,/,13.7
Cc1c(C(=O)NCCCN2CCCC2=O)oc2c(Cl)cccc12,-0.8,14.7,-0.5,-6.8,0.0
O=C(NCC(c1ccco1)N1CCCC1)c1ccc(S(=O)(=O)Nc2ccc(F)cc2)cc1 (centres undefined),9.0,-6.6,6.3,-10.9,40.0*
COc1cc(OC)c(N(C)S(=O)(=O)c2cccc(C(=O)OCC(=O)NCc3ccco3)c2)cc1Cl,0.8,51.1*,0.7,-9.4,20.4
COc1cccc(NC(=O)Cc2csc(NC(=O)Nc3ccccc3OC)n2)c1,-0.7,56.0*,-0.5,-11.2,12.1
CCc1nc2ccc(C(=O)NCc3ccc(OC)cc3)cn2c1N(C)Cc1ccc(OC)cc1,/,29.7,/,/,0.9
COc1cccc(NC(=S)N2CCc3cc(OC)c(OC)cc3C2)c1,-0.4,-27.0,8.8,0.8,2.4
Cc1cccc(N2CCN(C(c3ccncc3)c3nnnn3C(C)(C)C)CC2)c1C (centres undefined),-0.5,-16.3,-0.5,-4.0,-1.9
CC(=O)c1ccc(NC(=O)COC(=O)c2c3c(nc4ccccc24)/C(=C\c2cccs2)CCC3)cc1,0.6,57.6*,0.7,-13.2,8.2
O=C1CCC/C(=N/NC(=O)c2sc3ccccc3c2Cl)C1,12.0,27.1,32.0*,-7.2,34.6
CN(CC(=O)Nc1ccccc1Cl)C(=O)c1cc(C2CC2)nn1-c1ccccc1,-1.8,20.5,0.7,-4.2,9.6
CCc1cc(Cn2nc(-c3ccccc3)cc2C(=O)NCc2cccs2)on1,2.1,63.2*,2.7,-16.1,11.4
CCC1CCCCN1C(=O)c1sc2nc(C)nc(N(CC)CC)c2c1C (centres undefined),-2.1,1.7,-1.6,0.8,5.5
COc1ccc(-c2csc(NC(=O)c3cc(-c4cccs4)nc4ccccc34)n2)c(OC)c1,-1.5,-14.6,-1.4,-7.6,0.1
COc1ccccc1N1N=C(c2ccc([N+](=O)[O-])cc2)CC1c1ccccc1 (centres undefined),29.8*,25.5,28.1*,-22.0,22.8
COc1ccc(-c2cnc(SCC(=O)Nc3ccc4c(c3)OCO4)n2Cc2ccco2)cc1,/,51.1*,/,/,12.4
Cc1c(Cl)cccc1NC(=O)COC(=O)c1c2c(nc3ccccc13)CCN(Cc1ccccc1)C2,-0.1,47.3,1.6,-9.6,14.9
COc1ccc(Br)cc1C1CC(=O)N2CN(C)CSC2=C1C#N (centres undefined),10.9,-9.2,12.6,-1.5,46.0*
CCc1cccc(C)c1NC(=O)c1cc(-c2ccncc2)nc2ccccc12,/,49.2*,/,/,9.1
CCCCCc1c(-c2ccc(Cl)cc2)ncn1CCc1ccccc1OC,/,19.1,/,/,27.6
COc1ccccc1OCC(=O)Nc1nc(-c2ccc(S(=O)(=O)N3CCOCC3)cc2)cs1,1.2,35.8,0.6,-21.8,17.7
CN(C)CCNc1nc2sc3c(c2c(=O)n1CCc1ccccc1)CCCCC3,9.5,35.6,4.0,-12.1,39.9*
SMILES,OXTR ag,TAAR1 antagonist,V1aR counter,OXTR potentiator,TAAR1 agonist
COc1ccc(OC)c(NC(=O)c2cc(-c3ccc(F)cc3OC(C)C)n[nH]2)c1,/,40.9,/,/,2.6
COc1ccc(-c2coc3c(C(=O)NCc4ccc(OC)c(OC)c4)cccc23)c(C)c1,/,56.0*,/,/,4.1
CCc1cccc2c(C(=O)COC(=O)[C@@H]3CC(O)CN3S(=O)(=O)c3ccccc3[N+](=O)[O-])c[nH]c12 (some centres undefined),0.5,56.3*,0.4,-2.4,10.7
CCn1c(SCC(=O)Nc2ccc3c(c2)OCCO3)nnc1-c1cccs1,-1.9,-1.5,-0.9,-2.1,7.0
O=C(O)c1cc(Cl)ccc1-c1ccc(/C=C/c2cc(C(F)(F)F)[nH]c(=O)n2)o1,14.1,8.7,16.5,-8.0,67.2*
NN=C1c2ccccc2C(=O)C1C(=O)C(c1ccccc1)c1ccccc1 (centres undefined),/,2.2,/,/,8.3
CC(C)CNc1ncnc2c1ncn2[C@H]1CN(CCc2ccccc2)C[C@@H](CO)O1,/,-11.2,/,/,40.6*
N#Cc1nc(-c2cccs2)oc1NCc1ccc(Cl)cc1,-1.0,49.5*,0.7,-16.4,15.4
CCc1ccc(OCC(=O)Nc2nnc(-c3ccco3)s2)cc1,1.6,-26.8,1.8,-6.3,38.7*
CCCCN(C)C(=O)c1ccc2c(c1)N(CC)C(=O)c1ccccc1S2=O (centres undefined),-2.0,-3.1,-0.5,-6.1,5.2
CC(C)C[C@H](NC(=O)c1[nH]cnc1C(=O)Nc1ccc(CNC(=O)OC(C)(C)C)cc1)C(=O)OC(C)(C)C,1.0,27.4,0.3,-10.3,5.3
CC(C)C(=O)OCC(=O)Nc1ccc(N=Nc2ccccc2)cc1,1.0,-0.5,1.7,-0.8,0.7
CCOc1ccc(C(C)NC(=S)NCc2ccc(Cl)cc2)cc1 (centres undefined),16.7,21.2,18.2,-27.9,45.2*
Cc1ccc(-c2nc(CS(=O)CC(=O)N3CCN(c4ccccc4)CC3)c(C)o2)cc1 (centres undefined),4.1,-8.8,4.3,-8.8,1.5
Cc1ccccc1-c1cc(C(=O)Nc2sc(C)c(C)c2C(N)=O)c2ccccc2n1,0.0,50.2*,-0.6,-10.9,18.0
CC1=NN(c2ccccc2)C(=O)/C1=C/C=C/c1ccccc1,-1.7,18.0,-0.3,-5.2,-2.2
CC(C)NS(=O)(=O)c1ccc(OCC(=O)Nc2ccc3c(c2)OCO3)c(Cl)c1,3.8,33.1,5.3,-14.9,6.2
CCCc1cc(=O)oc2c3c(cc(OCC(=O)NCc4ccncc4)c12)OC(C)(C)CC3,-0.6,48.9*,-0.6,-8.8,2.4
O=C(NC(c1ccc(Cl)cc1)c1cnccn1)C1CCN(Cc2ccc(Oc3ccccc3)cc2)CC1 (centres undefined),/,16.7,/,/,12.6
